We go through 1 compound from ChEMBL document CHEMBL4732185, “Synthesis, biological evaluation and structure-activity relationship of novel dichloroacetophenones targeting pyruvate dehydrogenase kinases with potent anticancer activity” (Eur J Med Chem, 2021).

pEC50, pIC50, pKd: −log10 of the molar value. Activity calls are given as the source filed them. No cut-off for these calls is given here.

The test system of series [1] is MCF7. Put plainly: Antiproliferative activity against human MCF7 cells assessed as growth inhibition at 1 uM after 72 hrs by MTT assay relative to control. Type of series: functional. To be noted: read-out: GI. In outline:
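Single-concentration MTT screen on MCF-7 and A549 cells grown in DMEM + 10% FBS. Cells at 3000–6000/well, cultured overnight, then given compound in buffer with 1% DMSO for 72 h. MTT (0.5 mg/mL) added for 4 h, formazan dissolved in DMSO, A570 read. Percent inhibition reported as the average ± S.D. of three independent measurements.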

For the next series, the system named is A549. Put plainly: Antiproliferative activity against human A549 cells assessed as growth inhibition after 72 hrs by MTT assay. The class given is functional, cell-based. The note with it: Homo sapiens, A549, 72 h; read-out: IC50. In outline: (§1)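 MTT viability assay. Cancer lines seeded at 3000–6000 cells/well and L02 at 7000 cells/well, cultured overnight, then exposed to a full dose range for 72 h. MTT (0.5 mg/mL) added for 4 h, supernatant removed, formazan dissolved in DMSO, absorbance read at 570 nm. IC50 taken as the mean of three independent experiments. Cells grown in DMEM + 10% FBS, 37 °C, 5% CO2.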
Background: Tetrazolium assays rely on reduction of a dye to a coloured formazan, in cell work by metabolically active cells.

In series [2] the test system is MCF7. Put plainly: Antiproliferative activity against human MCF7 cells assessed as growth inhibition after 72 hrs by MTT assay. Type of series: functional, cell-based. The note with it: Homo sapiens, MCF7, 72 h; read-out: IC50. In outline: as §1
Another series deals with HCT-116. Nature of the series: Antiproliferative activity against human HCT-116 cells assessed as growth inhibition after 72 hrs by MTT assay. The class given is functional, cell-based. To be noted: Homo sapiens, HCT-116, 72 h; read-out: IC50. The method in brief:
as §1

A short description of series [3]: Inhibition of PDK (unknown origin) using RYHGHSMSDP as substrate after 30 mins by Kinase-Glo luminescent assay. Also on record: species or system Homo sapiens. On the technique in general: Kinase-Glo measures the ATP left after a reaction by luminescence.
The target in series [4] is [Pyruvate dehydrogenase (acetyl-transferring)] kinase isozyme 1, mitochondrial (Homo sapiens, UniProt Q15118). Put plainly: Binding affinity to PDK1 (unknown origin) by isothermal titration calorimetry. The method in brief: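 Isothermal titration calorimetry at 25 °C. Compound dissolved in DMSO, diluted to 100 µM in buffer and placed in the titration syringe; 250 µL of PDK protein solution in the reaction cell. Titrant added in 2.5 µL increments per injection.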
[Pyruvate dehydrogenase (acetyl-transferring)] kinase isozyme 1, mitochondrial, sequence (Q15118 whole entry): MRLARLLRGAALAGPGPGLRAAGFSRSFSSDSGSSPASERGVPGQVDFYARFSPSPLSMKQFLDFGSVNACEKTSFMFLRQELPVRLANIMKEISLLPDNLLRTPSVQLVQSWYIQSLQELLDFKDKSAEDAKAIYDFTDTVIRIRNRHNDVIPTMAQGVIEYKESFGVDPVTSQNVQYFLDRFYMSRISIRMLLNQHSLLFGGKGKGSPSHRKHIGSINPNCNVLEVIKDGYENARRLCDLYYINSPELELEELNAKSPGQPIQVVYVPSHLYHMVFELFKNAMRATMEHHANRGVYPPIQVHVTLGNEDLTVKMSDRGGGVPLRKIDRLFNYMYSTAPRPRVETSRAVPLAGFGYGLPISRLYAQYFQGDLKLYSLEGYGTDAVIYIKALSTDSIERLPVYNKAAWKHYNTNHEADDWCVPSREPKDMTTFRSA
Background: Isothermal titration calorimetry measures the heat released or taken up as one component is titrated into another.

For series [5], the system named is A-375. Nature of the series: Induction of apoptosis in human A375 cells assessed as viable cells at 1 uM after 36 hrs by annexinV-FITC/propidium iodide staining based flow cytometric analysis (reference value: 94.15%). The class given is functional. To be noted: read-out: Activity.
Series [6] deals with A-375. Put plainly: Induction of apoptosis in human A375 cells assessed as early apoptotic cells at 2.5 uM after 36 hrs by annexinV-FITC/propidium iodide staining based flow cytometric analysis (reference value: 3.2%). Type of series: functional.
The test system of series [7] is A-375. Nature of the series: Induction of apoptosis in human A375 cells assessed as necrotic cells at 2.5 uM after 36 hrs by annexinV-FITC/propidium iodide staining based flow cytometric analysis (reference value: 1.63%). Type of series: functional.
The test system of series [8] is A-375. Put plainly: Induction of apoptosis in human A375 cells assessed as viable cells at 5 uM after 12 hrs by annexinV-FITC/propidium iodide staining based flow cytometric analysis (reference value: 97.94%). Type of series: functional. To be noted: read-out: Activity.
Series [9] relates to A-375. Put plainly: Induction of apoptosis in human A375 cells assessed as early apoptotic cells at 5 uM after 12 hrs by annexinV-FITC/propidium iodide staining based flow cytometric analysis (reference value: 0.87%). The class given is functional.
The subject of series [10] is A-375. Put plainly: Induction of apoptosis in human A375 cells assessed as late apoptotic cells at 5 uM after 12 hrs by annexinV-FITC/propidium iodide staining based flow cytometric analysis (reference value: 0.63%). Type of series: functional.
Series [11] concerns A-375. Put plainly: Induction of apoptosis in human A375 cells assessed as necrotic cells at 5 uM after 12 hrs by annexinV-FITC/propidium iodide staining based flow cytometric analysis (reference value: 0.56%). The class given is functional.
Series [12] has as its system A-375. Nature of the series: Induction of apoptosis in human A375 cells assessed as viable cells at 5 uM after 24 hrs by annexinV-FITC/propidium iodide staining based flow cytometric analysis (Rvb= 97.94%). Type of series: functional. To be noted: read-out: Activity.
The test system of series [13] is A-375. Nature of the series: Induction of apoptosis in human A375 cells assessed as necrotic cells at 5 uM after 24 hrs by annexinV-FITC/propidium iodide staining based flow cytometric analysis (reference value: 0.56%). The class given is functional.
Series [14] concerns A-375. Put plainly: Induction of cell cycle arrest in human A375 cells assessed as accumulation at S phase at 1 uM after 24 hrs by propidium iodide staining based flow cytometric analysis (reference value: 37.33%). Type of series: functional.
Series [15] has as its system A-375. Put plainly: Induction of cell cycle arrest in human A375 cells assessed as accumulation at G2 phase at 1 uM after 24 hrs by propidium iodide staining based flow cytometric analysis (reference value: 10.02%). The class given is functional.
For series [16], the system named is A-375. Put plainly: Induction of cell cycle arrest in human A375 cells assessed as accumulation at G1 phase at 2.5 uM after 24 hrs by propidium iodide staining based flow cytometric analysis (reference value: 52.65%). Type of series: functional.
The test system of series [17] is A-375. Put plainly: Induction of cell cycle arrest in human A375 cells assessed as accumulation at S phase at 2.5 uM after 24 hrs by propidium iodide staining based flow cytometric analysis (reference value: 37.33%). Type of series: functional.
The subject of series [18] is A-375. Put plainly: Induction of mitochondrial membrane depolarization in human A375 cells at 2 to 10 uM after 4 hrs by TMRM staining based confocal microscopic analysis. The class given is functional, cell-based. The note with it: dose 2-10 µM. In outline: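 A375 cells seeded at 4 x 10⁴ cells/mL and grown overnight at 37 °C. Treated 4 h at 37 °C. TMRM in fresh medium added for 15 min at 37 °C. Cells washed 3 times with cool PBS and imaged by laser scanning confocal microscopy.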

Series [19] deals with A-375. Nature of the series: Induction of mitochondrial membrane depolarization in human A375 cells at 2 to 10 uM after 4 hrs by JC-1 staining based confocal microscopic analysis. The class given is functional, cell-based. To be noted: dose 2-10 µM. In outline: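 Mitochondrial membrane potential. A375 cells seeded at 4 × 10^4 cells/mL, grown overnight, then treated at 2, 5 or 10 µM at 37 °C for 4 h. Stained with JC-1 in fresh medium for 15 min at 37 °C, washed three times with cool PBS and imaged by laser scanning confocal microscopy (red J-aggregate vs green monomer).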

Series [20] concerns A-375. Nature of the series: Inhibition of PDK in human A375 cells assessed as reduction lactate formation at 2.5 to 5 uM after 4 hrs by Nova Bio-profile Flex analyzer. The class given is cell-based. The note with it: dose 2.5-5 µM. In outline: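 A375 cells seeded at 2.5 × 10⁵/well in 24-well plates and cultured overnight. Treated 4 h at 37 °C. Medium collected and centrifuged 4 min at 12000 rpm for lactate determination.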

The subject of series [21] is A-375. Put plainly: Induction of ROS generation in human A375 cells at 1 to 5 uM after 4 hrs by DCFH-DA staining based assay. Type of series: functional, cell-based. To be noted: dose 1-5 µM. The method in brief: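 ROS assay. A375 cells loaded with diluted DCFH-DA for 45 min at 37 °C, washed three times with PBS, then treated with compound at 37 °C for 4 h. Fluorescence read on a microplate reader at Ex/Em 485/535 nm.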

Series [22] in a line: Toxicity in mouse xenografted with human A375 cells assessed as reduction in body weight at 5 mg/kg, im administered once per three days for 21 days. To be noted: in vivo, 504 h, time 21 day. Type of series: organism-based. The method in brief:
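A375 cells at 80% confluence harvested with trypsin/EDTA, resuspended in serum-free DMEM, and injected subcutaneously into the right flank. Tumours visible at 7 days. Mice randomized to vehicle or 5 mg/kg (n = 4/group), dosed intramuscularly once every three days. Body weight followed over 21 days.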

In the case of `CC(C)(CO)c1ccc(Nc2ccc(C(=O)C(Cl)Cl)cc2[N+](=O)[O-])cc1`, the inhibition of growth at 1 µM with MCF7 [1] came out at 38.9%. For the same compound, the figures for the negative-log IC50 (pIC50) with A549, in the series on MCF7 [2] and with HCT-116 were 5.49, 5.62 and 5.68, respectively. The negative logarithm of the EC50 (pEC50) in series [3] was 7.05. Moreover, the pKd in series [4] was 6.68. Also, in the series on A-375 [5], the viability at 1 µM was 81.9%. Moreover, the Activity stood at 5.6% with A-375 [6]; 3.17% with A-375 [7]; 8.7% in the series on A-375 [9]; 6.88% in the series with A-375 [10]; 1.65% in the series with A-375 [11]; 3.56% in the series with A-375 [13]. Moreover, the Activity in the series on A-375 [14] is reported as 34.63%; in the series with A-375 [15] it was 9.64%; in the series on A-375 [16] it was 60.75%; with A-375 [17] it was 30.75%; in series [22], “Non-Toxic”. Further, the viability at 5 µM in the series on A-375 [8] was 82.8%; with A-375 [12], 70.9%. Moreover, the outcome in the series with A-375 [18], in the series on A-375 [19] and in the series on A-375 [21] was Active. Also, in the series with A-375 [20], the inhibition entry is “Active”.

For orientation: pIC50 means −log10 of the IC50, conventionally taken in molar units. By pEC50 is commonly meant the EC50 on a negative log10 scale, so that one unit is a factor of ten. A high value points to a small EC50. The pKd is the Kd on a negative log10 scale, so that one unit is a factor of ten. Higher therefore signals a low Kd.
